The inhibition is how much of the control response was suppressed. Higher therefore signals strong suppression.

Where a SMILES comes first, the peptide text is derived from it. Bridges are numbered along the chain shown (N, C = ends). [ ]: non-standard residue; d: D form. The star is where a group is joined. Pen = CC(C)(S)[C@H](N)C(=O)O; Acm = CC(=O)NC*

Experimental findings from ChEMBL document CHEMBL1141102, “Structure-activity studies of peptides from the "hot-spot" region of human CD2 protein: development of peptides for immunomodulation” (2005) are described below.

In one test the target is T1, Lymphocyte function-associated antigen 3 (Homo sapiens) (UniProt P19256).
T1 sequence (whole entry): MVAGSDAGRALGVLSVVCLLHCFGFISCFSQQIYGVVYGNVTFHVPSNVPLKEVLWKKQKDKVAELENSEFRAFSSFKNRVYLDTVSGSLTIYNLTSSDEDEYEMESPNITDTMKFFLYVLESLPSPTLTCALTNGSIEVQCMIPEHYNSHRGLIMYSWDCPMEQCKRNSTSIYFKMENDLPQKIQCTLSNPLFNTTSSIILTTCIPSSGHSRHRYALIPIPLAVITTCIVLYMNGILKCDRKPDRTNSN
Kind of test: Percent inhibition of E-rossette formation in sheep red blood cells at 200 uM on incubation with T-cells; range 5-15%. It counts as functional, cell-based. The conditions noted are these: Ovis aries. A digest of the protocol:
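Sheep RBCs treated with AET at 37 °C for 15 min, used as 0.5% suspension. Peptide serially diluted in PBS, incubated with the SRBCs at 37 °C for 30 min, then Jurkat cells (2×10^6 cells/mL) added for 15 min. Cells pelleted and held at 4 °C for 1 h. Rosettes counted by hemocytometer on at least 200 cells; percent inhibition; mean of three independent experiments.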
In turn, H-SIYDTKGKNVLE-NH2 had an inhibition of 15%.

System in a further test: not listed separately
Kind of test: Percent inhibition of CD58 and CD2 interaction in caco-2 and Jurkat cell adhesion assay at 90 uM. The conditions noted are these: Homo sapiens. It counts as functional. A digest of the protocol:
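Confluent Caco-2 monolayers (passages 50–60, human CD58) preincubated with peptide in MEM-α at 37 °C for 30 min. Jurkat cells (CD2), loaded with 2 μM BCECF at 37 °C for 1 h, then added at 1×10^6 cells/well for 45 min at 37 °C. Nonadherent cells washed off with PBS; bound cells lysed in 2% Triton X-100/0.2 N NaOH. Background-corrected fluorescence read; percent inhibition; mean of three experiments.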
Compound `CC[C@H](C)[C@@H]1NC(=O)[C@@H](N)C(C)(C)SSC[C@@H](C(=O)O)NC(=O)[C@H](CC(C)C)NC(=O)[C@H](C(C)C)NC(=O)[C@H](CC(N)=O)NC(=O)[C@H](CCCCN)NC(=O)CNC(=O)[C@H](CCCCN)NC(=O)[C@H]([C@@H](C)O)NC(=O)[C@H](CC(=O)O)NC(=O)[C@H](Cc2ccc(O)cc2)NC1=O` returned an inhibition at 90 µM of 50%. Turning to `C[C@@H](O)[C@@H]1NC(=O)[C@@H](CC(=O)O)NC(=O)[C@H](Cc2ccc(O)cc2)NC(=O)[C@@H](CCCCN)NC(=O)CNC(=O)[C@@H](CCCCN)NC1=O`, 90 µM produced 20% inhibition.

`NCCCC[C@@H]1NC(=O)[C@@H](CCC(=O)O)NC(=O)[C@H](CCCCN)NC(=O)[C@@H](CCCN=C(N)N)NC(=O)[C@H](Cc2ccccc2)NC(=O)[C@@H](CCC(=O)O)NC1=O` came in with an inhibition at 90 µM of 25%. In turn, `CC(=O)NCSC[C@H](NC(=O)[C@H](Cc1ccccc1)NC(=O)[C@@H](NC(=O)[C@H](CCC(=O)O)NC(=O)[C@H](CCCCN)NC(=O)[C@H](CCC(=O)O)NC(=O)[C@H](CCCCN)NC(=O)[C@H](CCCN=C(N)N)NC(=O)[C@H](Cc1ccccc1)NC(=O)[C@H](CCC(N)=O)NC(=O)[C@H](C)NC(=O)[C@@H](N)C(C)(C)SCNC(C)=O)[C@@H](C)O)C(=O)O` (H-[Pen](Acm)AQFRKEKETFC(Acm)-OH) displayed an inhibition at 90 µM of 25%. In turn, `C[C@@H]1NC(=O)[C@@H](N)C(C)(C)SSC[C@@H](C(=O)O)NC(=O)[C@H](Cc2ccccc2)NC(=O)[C@H]([C@@H](C)O)NC(=O)[C@H](CCC(=O)O)NC(=O)[C@H](CCCCN)NC(=O)[C@H](CCC(=O)O)NC(=O)[C@H](CCCCN)NC(=O)[C@H](CCCN=C(N)N)NC(=O)[C@H](Cc2ccccc2)NC(=O)[C@H](CCC(N)=O)NC1=O` (H-[Pen]AQFRKEKETFC-OH; disulfide 1-12) yielded an inhibition at 90 µM of 50%. Compound H-SIYDTKGKNVLE-NH2 gave an inhibition at 90 µM of 25%.
